In ChEMBL document CHEMBL3877250, “Design, synthesis, and biological evaluation of (2E)-(2-oxo-1, 2-dihydro-3H-indol-3-ylidene)acetate derivatives as anti-proliferative agents through ROS-induced cell apoptosis” (Eur J Med Chem, 2016):

Key:
[1] = Cytotoxicity against human HCT116 cells assessed as growth inhibition at 20 uM after 72 hrs by CCK-8 assay; format: functional; conditions: HCT-116, 72 h, read-out: GI
Summary of the method: (§1)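 Cells kept in RPMI 1640 with 10% heat-inactivated fetal calf serum and 1% streptomycin/penicillin at 37 °C, 5% CO2. After compound exposure, CCK-8 was added and cells were incubated 4 h at 37 °C, then absorbance was read at 450 nm. Viability is relative to untreated cells (100%). IC50 comes from nonlinear regression, mean of three separate determinations. Single-concentration screen at 20 µM.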

[2] = Cytotoxicity against human SW480 cells assessed as growth inhibition at 20 uM after 72 hrs by CCK-8 assay; format: functional; conditions: SW480, 72 h, read-out: GI; summary of the method: as §1
[3] = Antitumor activity against human HepG2 cells assessed as growth inhibition at 20 uM after 72 hrs by CCK-8 assay; format: functional; conditions: HepG2, 72 h, read-out: GI; summary of the method: as §1
[4] = Cytotoxicity against human HL60 cells after 72 hrs by CCK-8 assay; format: functional, cell-based; conditions: HL-60, 72 h; summary of the method: as §1
[5] = Cytotoxicity against human L02 cells after 72 hrs by CCK-8 assay; format: toxicity, cell-based; summary of the method: as §1
[6] = Cytotoxicity against human SK-BR-3 cells after 72 hrs by CCK-8 assay; format: functional, cell-based; conditions: SK-BR-3, 72 h; summary of the method: as §1
[7] = Cytotoxicity against human HCT116 cells after 72 hrs by CCK-8 assay; format: functional, cell-based; conditions: HCT-116, 72 h; summary of the method: as §1
[8] = Cytotoxicity against human Saos2 cells after 72 hrs by CCK-8 assay; format: functional, cell-based; conditions: SAOS-2, 72 h; summary of the method: as §1
[9] = Cytotoxicity against human OVCAR3 cells after 72 hrs by CCK-8 assay; format: functional, cell-based; conditions: OVCAR-3, 72 h; summary of the method: as §1
[10] = system: HCT-116; assay: Induction of apoptosis in human HCT116 cells assessed as late apoptotic cells at 0.1 uM after 48 hrs by Annexin V-FITC/propidium iodide staining based flow cytometry (reference value: 6.7%); format: functional
[11] = system: HCT-116; assay: Induction of apoptosis in human HCT116 cells assessed as live cells at 0.5 uM after 48 hrs by Annexin V-FITC/propidium iodide staining based flow cytometry (reference value: 88.7%); format: functional
[12] = system: HCT-116; assay: Induction of apoptosis in human HCT116 cells assessed as necrotic cells at 1 uM after 48 hrs by Annexin V-FITC/propidium iodide staining based flow cytometry (reference value: 0.8%); format: functional
[13] = system: HCT-116; assay: Induction of apoptosis in human HCT116 cells assessed as early apoptotic cells at 4 uM after 48 hrs by Annexin V-FITC/propidium iodide staining based flow cytometry (reference value: 3.8%); format: functional
Summary of the method: (§2)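 HCT116 seeded at 2×10^5 cells/well, cultured 6 h, then treated 48 h at 0.1, 0.5, 1, 4, 8 or 16 µM; DMSO (0.1%) served as vehicle. Cells washed twice in cold PBS, resuspended in binding buffer with FITC Annexin V and PI for 15 min at RT in the dark, diluted, and run on flow cytometry within 1 h.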

[14] = system: HCT-116; assay: Induction of apoptosis in human HCT116 cells assessed as necrotic cells at 4 uM after 48 hrs by Annexin V-FITC/propidium iodide staining based flow cytometry (reference value: 0.8%); format: functional
[15] = system: HCT-116; assay: Induction of apoptosis in human HCT116 cells assessed as live cells at 8 uM after 48 hrs by Annexin V-FITC/propidium iodide staining based flow cytometry (reference value: 88.7%); format: functional
[16] = system: HCT-116; assay: Induction of apoptosis in human HCT116 cells assessed as live cells at 16 uM after 48 hrs by Annexin V-FITC/propidium iodide staining based flow cytometry (reference value: 88.7%); format: functional
[17] = system: HCT-116; assay: Induction of apoptosis in human HCT116 cells assessed as late apoptotic cells at 16 uM after 48 hrs by Annexin V-FITC/propidium iodide staining based flow cytometry (reference value: 6.7%); format: functional
[18] = system: HCT-116; assay: Induction of apoptosis in human HCT116 cells assessed as necrotic cells at 16 uM after 48 hrs by Annexin V-FITC/propidium iodide staining based flow cytometry (reference value: 0.8%); format: functional
[19] = system: HCT-116; assay: Induction of apoptosis in human HCT116 cells after 48 hrs by Annexin V-FITC/propidium iodide staining based flow cytometry; format: functional, cell-based; summary of the method: as §2
[20] = Cell cycle arrest in human HCT116 cells assessed as sub-G1 phase accumulation at 0.1 uM after 48 hrs by Annexin V-FITC/propidium iodide staining based flow cytometry (reference value: 4.36%); format: functional; conditions: HCT-116
[21] = Cell cycle arrest in human HCT116 cells assessed as G1 phase accumulation at 0.5 uM after 48 hrs by Annexin V-FITC/propidium iodide staining based flow cytometry (reference value: 40.83%); format: functional; conditions: HCT-116
[22] = Cell cycle arrest in human HCT116 cells assessed as sub-G1 phase accumulation at 0.5 uM after 48 hrs by Annexin V-FITC/propidium iodide staining based flow cytometry (reference value: 4.36%); format: functional; conditions: HCT-116
[23] = Cell cycle arrest in human HCT116 cells assessed as G1 phase accumulation at 1 uM after 48 hrs by Annexin V-FITC/propidium iodide staining based flow cytometry (reference value: 40.83%); format: functional; conditions: HCT-116
[24] = Cell cycle arrest in human HCT116 cells assessed as S phase accumulation at 1 uM after 48 hrs by Annexin V-FITC/propidium iodide staining based flow cytometry (reference value: 28.43%); format: functional; conditions: HCT-116
[25] = Cell cycle arrest in human HCT116 cells assessed as sub-G1 phase accumulation at 1 uM after 48 hrs by Annexin V-FITC/propidium iodide staining based flow cytometry (reference value: 4.36%); format: functional; conditions: HCT-116
[26] = Cell cycle arrest in human HCT116 cells assessed as S phase accumulation at 2 uM after 48 hrs by Annexin V-FITC/propidium iodide staining based flow cytometry (reference value: 28.43%); format: functional; conditions: HCT-116
[27] = Cell cycle arrest in human HCT116 cells assessed as G1 phase accumulation at 3 uM after 48 hrs by Annexin V-FITC/propidium iodide staining based flow cytometry (reference value: 40.83%); format: functional; conditions: HCT-116
[28] = Cell cycle arrest in human HCT116 cells assessed as S phase accumulation at 3 uM after 48 hrs by Annexin V-FITC/propidium iodide staining based flow cytometry (reference value: 28.43%); format: functional; conditions: HCT-116
[29] = Cell cycle arrest in human HCT116 cells assessed as G2/M phase accumulation at 3 uM after 48 hrs by Annexin V-FITC/propidium iodide staining based flow cytometry (reference value: 25.3%); format: functional; conditions: HCT-116
[30] = Cell cycle arrest in human HCT116 cells assessed as sub-G1 phase accumulation at 3 uM after 48 hrs by Annexin V-FITC/propidium iodide staining based flow cytometry (reference value: 4.36%); format: functional; conditions: HCT-116
[31] = Cell cycle arrest in human HCT116 cells assessed as G1 phase accumulation at 4 uM after 48 hrs by Annexin V-FITC/propidium iodide staining based flow cytometry (reference value: 40.83%); format: functional; conditions: HCT-116
[32] = Cell cycle arrest in human HCT116 cells assessed as S phase accumulation at 4 uM after 48 hrs by Annexin V-FITC/propidium iodide staining based flow cytometry (reference value: 28.43%); format: functional; conditions: HCT-116
[33] = Cytotoxicity against human L02 cells; format: toxicity, cell-based
[34] = system: HCT-116; assay: Induction of apoptosis in human HCT116 cells assessed as early apoptotic cells at 16 uM after 48 hrs by Annexin V-FITC/propidium iodide staining based flow cytometry (reference value: 3.8%); format: functional; summary of the method: as §2

Question: For `CC(C)(C)OC(=O)/C=C1/C(=O)Nc2ccccc21`, which inhibition of growth at 20 µM [1] is on record?
Answer: 89.5%

Question: And the inhibition of growth at 20 µM [2]?
Answer: 78.1%

Question: What about the inhibition of growth at 20 µM [3] of the same compound?
Answer: 86.1%

Question: What about the IC50 [4] of the same compound?
Answer: 2.45 µM

Question: What about the IC50 at 72 h [5] of the same compound?
Answer: 2.45 µM

Question: What about the IC50 [6] of the same compound?
Answer: 3.42 µM

Question: What about the IC50 [7] of the same compound?
Answer: 2.64 µM

Question: What about the IC50 [8] of the same compound?
Answer: 6.11 µM

Question: And the IC50 [9]?
Answer: 6.55 µM

Question: What about the Activity [10] of the same compound?
Answer: 6.2%

Question: And the Activity [11]?
Answer: 89%

Question: What about the Activity [12] of the same compound?
Answer: 1.3%

Question: What about the Activity [13] of the same compound?
Answer: 3.6%

Question: What about the Activity [14] of the same compound?
Answer: 0.7%

Question: And the Activity [15]?
Answer: 78.4%

Question: What about the Activity [16] of the same compound?
Answer: 26.1%

Question: And the Activity [17]?
Answer: 69.1%

Question: What about the Activity [18] of the same compound?
Answer: 2.1%

Question: What about the Activity [19] of the same compound?
Answer: Dose-dependent effect

Question: And the Activity [20]?
Answer: 1.27%

Question: And the Activity [21]?
Answer: 40.9%

Question: And the Activity [22]?
Answer: 0.25%

Question: What about the Activity [23] of the same compound?
Answer: 25.4%

Question: What about the Activity [24] of the same compound?
Answer: 34.3%

Question: What about the Activity [25] of the same compound?
Answer: 1.06%

Question: And the Activity [26]?
Answer: 25.2%

Question: What about the Activity [27] of the same compound?
Answer: 35.6%

Question: And the Activity [28]?
Answer: 30.1%

Question: And the Activity [29]?
Answer: 22.6%

Question: And the Activity [30]?
Answer: 5.11%

Question: And the Activity [31]?
Answer: 26.2%

Question: And the Activity [32]?
Answer: 22.8%

Question: And the IC50 [33]?
Answer: 6.21 µM

Question: What about the Activity [34] of the same compound?
Answer: 2.7%
